The values below come from ChEMBL document CHEMBL1147962, “Synthesis and antifungal activity of novel s-substituted 6-fluoro-4-alkyl(aryl)thioquinazoline derivatives” (Bioorg Med Chem, 2007).

Structures are written as SMILES. Values after ≈ are worked out from the molar mass of the structure shown. Active and inactive are the calls of the source. No cut-off for these calls is given here.

One assay deals with Botrytis cinerea. Briefly: Antifungal activity against Botrytis cinerea. The format is functional, organism-based.
For the compound `Cc1cc(O)no1` [HYMEXAZOL], the EC50 amounted to 4.6 µg/mL (≈ 46.4 µM).

With `CCCSc1ncnc2ccc(F)cc12`, the response was half-maximal at 13 µg/mL (≈ 58.5 µM) (EC50).

In turn, `CCSc1ncnc2ccc(F)cc12` registered an EC50 of 8.3 µg/mL (≈ 39.9 µM).

With `C=CCSc1ncnc2ccc(F)cc12`, the response was half-maximal at 42.4 µg/mL (≈ 192 µM) (EC50).

The test system of a further assay is Fusarium oxysporum. As to the kind of experiment: Effect on hyphal morphology of Fusarium oxysporum at 100 ug/mL. The format is functional, organism-based. In outline:
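Hyphae and cell contents of treated F. oxysporum were examined microscopically against untreated control hyphae.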
As to `CCSc1ncnc2ccc(F)cc12`, the result was Active.

In the next assay the test system is Cytospora. Briefly: Antifungal activity against Cytospora mandshurica at 500 ug/mL. The format is functional.
Regarding `Cc1cc(O)no1` [HYMEXAZOL], at 500 µg/mL the inhibition was 91.2%.

`COc1ccc(C(=O)CSc2ncnc3ccc(F)cc23)c(OC)c1OC`: at 500 µg/mL the inhibition was 11.2%.

Turning to `CCOC(=O)CSc1ncnc2ccc(F)cc12`, testing at 500 µg/mL gave an inhibition of 30.1%.

Turning to `CCCSc1ncnc2ccc(F)cc12`, the inhibition at 500 µg/mL worked out at 94.8%.

In turn, `Fc1ccc2ncnc(SCc3ccccc3)c2c1` returned an inhibition at 500 µg/mL of 21.4%.

`CCSc1ncnc2ccc(F)cc12` returned an inhibition at 500 µg/mL of 100%.

For the compound `Fc1ccc2ncnc(SCc3ccc(Cl)nc3)c2c1`, the inhibition at 500 µg/mL was 38.5%.

The compound `C=CCSc1ncnc2ccc(F)cc12` showed an inhibition at 500 µg/mL of 96.9%.

`Fc1ccc2ncnc(SCc3ccc(Cl)cc3)c2c1` registered an inhibition at 500 µg/mL of 11.8%.

The next assay relates to Fusarium oxysporum. As to the kind of experiment: Decrease in mycelial reducing sugar content in Fusarium oxysporum after 0.5 hrs relative to control. The format is functional. Set-up: scale not given: the % may be the effect or the level left. In outline:
(§1)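 Reducing sugar content (mg/mL) of F. oxysporum mycelia was followed over time, sampled from 0.5 h to 12 h of treatment, against an untreated control.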
In turn, `CCSc1ncnc2ccc(F)cc12` displayed an Activity of 19.8%.

In another assay the test system is Fusarium oxysporum. As to the kind of experiment: Increase in membrane permeability of Fusarium oxysporum at 100 ug/mL after 5 mins. The format is functional. The essentials: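 F. oxysporum cells were treated and sampled from 5 min onward over a longer time course. Cell-membrane relative permeability rate (%) was measured against an untreated control, with Hymexazol as reference.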
`Cc1cc(O)no1` [HYMEXAZOL] gave an Activity of 6%.

`CCSc1ncnc2ccc(F)cc12` had an Activity of 12%.

The next assay relates to Fusarium oxysporum. As to the kind of experiment: Effect on mycelial reducing sugar content in Fusarium oxysporum after 12 hrs. The format is functional. In outline:
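F. oxysporum mycelia were treated and sampled from 0.5 h to 12 h. Mycelial reducing sugar content (mg/mL) was measured at each time point against an untreated control.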
In turn, `Cc1cc(O)no1` [HYMEXAZOL] had an Activity of 0.85 mg/mL.

Turning to `CCSc1ncnc2ccc(F)cc12`, the Activity was found to be 0.67 mg/mL.

The subject of the next assay is Fusarium graminearum. As to the kind of experiment: Antifungal activity against Gibberella zeae at 500 ug/mL. In kind it is functional.
For the compound `Cc1cc(O)no1` [HYMEXAZOL], the inhibition at 500 µg/mL stood at 100%.

In turn, `COc1ccc(C(=O)CSc2ncnc3ccc(F)cc23)c(OC)c1OC` came in with an inhibition at 500 µg/mL of 6.2%.

The compound `CCOC(=O)CSc1ncnc2ccc(F)cc12` yielded an inhibition at 500 µg/mL of 13.3%.

`CCCSc1ncnc2ccc(F)cc12` returned an inhibition at 500 µg/mL of 96.4%.

With `Fc1ccc2ncnc(SCc3ccccc3)c2c1`, the inhibition at 500 µg/mL was 15%.

Regarding `CCSc1ncnc2ccc(F)cc12`, testing at 500 µg/mL gave an inhibition of 100%.

`Fc1ccc2ncnc(SCc3ccc(Cl)nc3)c2c1`: testing at 500 µg/mL gave an inhibition of 16.3%.

`C=CCSc1ncnc2ccc(F)cc12` showed an inhibition at 500 µg/mL of 100%.

Take `Fc1ccc2ncnc(SCc3ccc(Cl)cc3)c2c1`: the inhibition at 500 µg/mL is 7.6%.

The next assay deals with Rhizoctonia solani. Briefly: Antifungal activity against Rhizoctonia solani. In kind it is functional, organism-based.
With `CCCSc1ncnc2ccc(F)cc12`, the half-maximal effective concentration (EC50) is 29.2 µg/mL (≈ 131 µM).

`CCSc1ncnc2ccc(F)cc12` came in with an EC50 of 24.9 µg/mL (≈ 120 µM).

For `C=CCSc1ncnc2ccc(F)cc12`, the EC50 was found to be 46.3 µg/mL (≈ 210 µM).

In another assay the test system is Fusarium oxysporum. Briefly: Antifungal activity against Fusarium oxysporum at 500 ug/mL. The format is functional.
Consider `Cc1cc(O)no1` [HYMEXAZOL], for which the inhibition at 500 µg/mL was 91.3%.

For `COc1ccc(C(=O)CSc2ncnc3ccc(F)cc23)c(OC)c1OC`, at 500 µg/mL the inhibition was 5.3%.

`CCOC(=O)CSc1ncnc2ccc(F)cc12` gave an inhibition at 500 µg/mL of 20.3%.

`CCCSc1ncnc2ccc(F)cc12` yielded an inhibition at 500 µg/mL of 89.3%.

Regarding `Fc1ccc2ncnc(SCc3ccccc3)c2c1`, the inhibition at 500 µg/mL came out at 18.9%.

`CCSc1ncnc2ccc(F)cc12` displayed an inhibition at 500 µg/mL of 98.5%.

On to `Fc1ccc2ncnc(SCc3ccc(Cl)nc3)c2c1`, for which the inhibition at 500 µg/mL is 21.9%.

In the case of `C=CCSc1ncnc2ccc(F)cc12`, at 500 µg/mL the inhibition was 92.3%.

In the case of `Fc1ccc2ncnc(SCc3ccc(Cl)cc3)c2c1`, the inhibition at 500 µg/mL came out at 5.9%.

The next assay has as its system Fusarium oxysporum. Briefly: Effect on sporule germination of Fusarium oxysporum at 100 ug/mL. The format is functional. The essentials: (§2)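 F. oxysporum spores were exposed to a concentration series. Germination was scored as percentage of spores germinated, and inhibition was calculated relative to an untreated control.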
The compound `CCSc1ncnc2ccc(F)cc12` gave an Activity of 6.5%.

The test system of a further assay is Fusarium oxysporum. Briefly: Decrease in mycelial chitosan content in Fusarium oxysporum after 6 hrs relative to control. On the set-up: scale not given: the % may be the effect or the level left. The format is functional. The essentials: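 Chitosan content was measured as D-GlcNAc in F. oxysporum mycelia from treated cultures and read 6 h after inoculation. An untreated culture served as control and Hymexazol as the reference fungicide.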
As to `CCSc1ncnc2ccc(F)cc12`, the Activity is given as 6.1%.

Another assay relates to Phytophthora infestans. Briefly: Antifungal activity Phytophthora infestans. In kind it is functional, organism-based.
`CCCSc1ncnc2ccc(F)cc12`: the EC50 stood at 26.9 µg/mL (≈ 121 µM).

In turn, `CCSc1ncnc2ccc(F)cc12` returned a concentration giving a half-maximal response (EC50) of 26.8 µg/mL (≈ 129 µM).

`C=CCSc1ncnc2ccc(F)cc12` yielded an EC50 of 51.2 µg/mL (≈ 232 µM).

The subject of a further assay is Thanatephorus cucumeris. Briefly: Antifungal activity against Thanatephorus cucumeris. In kind it is functional, organism-based.
`CCCSc1ncnc2ccc(F)cc12` yielded a concentration giving a half-maximal response (EC50) of 46.2 µg/mL (≈ 208 µM).

In the case of `CCSc1ncnc2ccc(F)cc12`, a half-maximal effect (EC50) was put at 30.8 µg/mL (≈ 148 µM).

In turn, `C=CCSc1ncnc2ccc(F)cc12` displayed an EC50 of 40.6 µg/mL (≈ 184 µM).

For a further assay, the system named is Colletotrichum gloeosporioides. As to the kind of experiment: Antifungal activity against Colletotrichum gloeosporioides. In kind it is functional, organism-based.
In turn, `CCCSc1ncnc2ccc(F)cc12` had a 50% effective concentration (EC50) of 40.1 µg/mL (≈ 180 µM).

Consider `CCSc1ncnc2ccc(F)cc12`, for which the EC50 came out at 64.2 µg/mL (≈ 308 µM).

`C=CCSc1ncnc2ccc(F)cc12` displayed an EC50 of 21.4 µg/mL (≈ 97.2 µM).

Another assay deals with Fusarium oxysporum. As to the kind of experiment: Antifungal activity against Fusarium oxysporum. The format is functional, organism-based. In outline: (§3)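 Preliminary fungicidal bioassay on plant-pathogenic fungi (G. zeae, F. oxysporum, C. mandshurica), with the commercial fungicide Hymexazol as reference.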
Consider `CCCSc1ncnc2ccc(F)cc12`, for which a half-maximal effect (EC50) was put at 25.1 µg/mL (≈ 113 µM).

`CCSc1ncnc2ccc(F)cc12` yielded a half-maximal effective concentration (EC50) of 18.2 µg/mL (≈ 87.4 µM).

Take `C=CCSc1ncnc2ccc(F)cc12`: the EC50 turned out to be 32.2 µg/mL (≈ 146 µM).

For a further assay, the system named is Fusarium oxysporum. As to the kind of experiment: Decrease in mycelial chitinase activity assessed as D-GlcNAc content in Fusarium oxysporum after 1 hrs. In kind it is functional. The essentials:
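F. oxysporum mycelia were treated over a time course up to 24 h and compared with an untreated control, with Hymexazol as reference fungicide. Chitinase activity was read as the D-GlcNAc content (mg/mL) produced by the enzyme in 1 h.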
Turning to `Cc1cc(O)no1` [HYMEXAZOL], the Activity was found to be 0.0411 mg/mL.

For `CCSc1ncnc2ccc(F)cc12`, the Activity is 0.0364 mg/mL.

The next assay relates to Fusarium graminearum. As to the kind of experiment: Antifungal activity against Gibberella zeae. In kind it is functional, organism-based.
`CCCSc1ncnc2ccc(F)cc12` registered an EC50 of 30.1 µg/mL (≈ 135 µM).

In turn, `CCSc1ncnc2ccc(F)cc12` returned an EC50 of 12.4 µg/mL (≈ 59.5 µM).

`C=CCSc1ncnc2ccc(F)cc12` yielded an EC50 of 37 µg/mL (≈ 168 µM).

In a further assay the test system is Sclerotinia sclerotiorum. As to the kind of experiment: Antifungal activity against Sclerotinia sclerotiorum. In kind it is functional, organism-based.
With `Cc1cc(O)no1` [HYMEXAZOL], a half-maximal response (EC50) required 5.1 µg/mL (≈ 51.5 µM).

Turning to `CCCSc1ncnc2ccc(F)cc12`, the EC50 was 17.1 µg/mL (≈ 76.9 µM).

For `CCSc1ncnc2ccc(F)cc12`, the response was half-maximal at 11.4 µg/mL (≈ 54.7 µM) (EC50).

With `C=CCSc1ncnc2ccc(F)cc12`, the EC50 was found to be 35.2 µg/mL (≈ 160 µM).

In a further assay the test system is Fusarium oxysporum. Briefly: Decrease in mycelial reducing sugar content in Fusarium oxysporum at 6 hrs. The format is functional, organism-based. The essentials: as §1
For the compound `CCSc1ncnc2ccc(F)cc12`, the outcome was Active.

In a further assay the test system is Cytospora. As to the kind of experiment: Antifungal activity against Cytospora mandshurica. The format is functional. The essentials:
as §3
`CCCSc1ncnc2ccc(F)cc12` came in with an EC50 of 25.8 µg/mL (≈ 116 µM).

The compound `CCSc1ncnc2ccc(F)cc12` displayed an EC50 of 19.2 µg/mL (≈ 92.2 µM).

Consider `C=CCSc1ncnc2ccc(F)cc12`, for which a half-maximal response (EC50) required 23.3 µg/mL (≈ 106 µM).

In another assay the test system is Fusarium oxysporum. Briefly: Increase in mycelial soluble protein content in Fusarium oxysporum relative to control after 0.5 hrs. In kind it is functional. The essentials:
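Soluble protein content of treated F. oxysporum mycelia was followed from 0.5 h of exposure and expressed relative to an untreated control. Hymexazol was run alongside as reference.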
In turn, `CCSc1ncnc2ccc(F)cc12` yielded an Activity of 33.1%.

The subject of another assay is Fusarium oxysporum. As to the kind of experiment: Inhibition of sporule germination of Fusarium oxysporum at 60 ug/mL. The format is functional. The essentials:
as §2
The compound `CCSc1ncnc2ccc(F)cc12` came in with an inhibition at 60 µg/mL of 32.9%.

A word on the EC50: it is the concentration at which the effect is half-maximal. Usually inhibition stands for the change of the read-out against control, counted positive when it falls.
